Measured values as given in ChEMBL document CHEMBL1140939, “A series of 2,4-disubstituted quinolines as a new class of allosteric enhancers of the adenosine A3 receptor” (J Med Chem, 2009).

Columns and labels:
[1] = molecular target: Adenosine receptor A2a (Homo sapiens) (UniProt P29274); assay: Displacement of [3H]ZM241385 from human adenosine A2A receptor expressed in HEK293 cells at 10 uM; format: cell-based
In short: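 HEK293 membranes with human A2A (30 µg protein) incubated 120 min at 25 °C in 50 mM Tris-HCl pH 7.4 with ~1.7 nM [3H]ZM241385 and 10 µM test ligand. Nonspecific binding defined by 100 µM CGS 21680. Filtration, then liquid scintillation counting.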

[2] = molecular target: T1, Adenosine receptor A1 (Homo sapiens) (UniProt P30542); assay: Displacement of [125I]AB-MECA from human adenosine A1 receptor expressed in CHO cells at 10 uM; format: cell-based
T1 sequence (whole entry): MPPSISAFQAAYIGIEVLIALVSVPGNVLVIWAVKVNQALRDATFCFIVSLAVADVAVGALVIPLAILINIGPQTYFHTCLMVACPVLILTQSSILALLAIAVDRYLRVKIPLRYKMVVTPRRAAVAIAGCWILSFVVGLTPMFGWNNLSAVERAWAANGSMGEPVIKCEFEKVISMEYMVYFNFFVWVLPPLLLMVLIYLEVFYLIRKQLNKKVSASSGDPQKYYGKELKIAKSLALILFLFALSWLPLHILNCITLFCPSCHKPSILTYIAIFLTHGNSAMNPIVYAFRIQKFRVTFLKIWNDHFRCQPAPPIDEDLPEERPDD
In short: (§1)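 Equilibrium binding on CHO membranes with human A1 (20 µg protein, 60 min) or A3 (10 µg, 120 min) at 25 °C. Buffer 50 mM Tris-HCl pH 8.0, 10 mM MgCl2, 1 mM EDTA, 0.01% CHAPS. Test ligand 10 µM with ~0.1 nM 125I-AB-MECA. Nonspecific binding with 10 µM DPCPX (A1) or 100 µM R-PIA (A3). Filtration, then γ-counting.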

[3] = molecular target: T2, Adenosine receptor A3 (Homo sapiens) (UniProt P0DMS8); assay: Displacement of [125I]AB-MECA from human adenosine A3 receptor expressed in CHO cells at 10 uM; format: cell-based; in short: as §1
T2 sequence (whole entry): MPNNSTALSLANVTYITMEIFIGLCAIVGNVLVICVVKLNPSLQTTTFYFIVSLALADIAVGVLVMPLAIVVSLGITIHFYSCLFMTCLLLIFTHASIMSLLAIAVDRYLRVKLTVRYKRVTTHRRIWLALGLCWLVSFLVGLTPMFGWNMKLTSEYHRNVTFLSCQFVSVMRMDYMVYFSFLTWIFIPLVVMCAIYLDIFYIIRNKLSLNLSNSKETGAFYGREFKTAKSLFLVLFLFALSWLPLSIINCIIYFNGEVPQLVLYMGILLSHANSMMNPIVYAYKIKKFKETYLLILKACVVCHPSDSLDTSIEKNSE

[4] = molecular target: T3, Adenosine receptor A2b (Homo sapiens) (UniProt P29275); assay: Displacement of [3H]MRS1754 from human adenosine A2B receptor expressed in CHO cells at 10 uM; format: cell-based
T3 sequence (whole entry): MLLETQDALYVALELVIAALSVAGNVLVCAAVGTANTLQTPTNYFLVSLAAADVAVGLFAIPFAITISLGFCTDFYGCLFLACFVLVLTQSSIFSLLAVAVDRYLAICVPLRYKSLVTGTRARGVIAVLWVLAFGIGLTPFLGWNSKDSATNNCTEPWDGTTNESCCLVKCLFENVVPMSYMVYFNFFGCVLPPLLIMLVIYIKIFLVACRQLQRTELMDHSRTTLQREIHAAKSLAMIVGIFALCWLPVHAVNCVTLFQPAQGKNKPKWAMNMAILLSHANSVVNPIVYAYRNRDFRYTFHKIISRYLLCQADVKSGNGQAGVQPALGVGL
In short: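 CHO membranes expressing human A2B (20 µg protein) with ~1.2 nM [3H]MRS1754 and 10 µM test ligand, 60 min at 25 °C, in 50 mM Tris-HCl pH 7.4 with 0.1% CHAPS. Nonspecific binding with 1 mM NECA. Filtration, then scintillation counting.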

[5] = molecular target: T2, Adenosine receptor A3 (Homo sapiens); assay: Binding affinity to human adenosine A3 receptor expressed in CHO cells assessed as enhancement of C1IB-MECA-induced displacement of [125I]AB-MECA from receptor at 10 uM after 120 mins relative to control
[6] = molecular target: T1, Adenosine receptor A1 (Homo sapiens); assay: Binding affinity to human adenosine A1 receptor expressed in CHO cells assessed as enhancement of DPCPX-induced displacement of [125I]AB-MECA from receptor at 10 uM after 90 mins relative to control; format: cell-based
In short: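 CHO membranes expressing human A1 (20 µg) or A3 (10 µg) preincubated with ~0.1 nM 125I-AB-MECA at 25 °C, 60 min (A1) or 120 min (A3), in 50 mM Tris-HCl pH 8.0, 10 mM MgCl2, 1 mM EDTA, 0.01% CHAPS. Dissociation started with 10 µM DPCPX (A1) or 10 µM Cl-IB-MECA (A3), with or without modulator. Bound ligand read at 90 min (A1) or 120 min (A3); control = 100%. Two assays in duplicate.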

[7] = molecular target: T2, Adenosine receptor A3 (Homo sapiens); assay: Intrinsic activity at human adenosine A3 receptor expressed in CHO cells assessed as increase in C1IB-MECA-stimulated inhibition of forskolin-induced cAMP release at 10 uM by TR-FRET assay; format: functional, cell-based
In short: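 Forskolin-stimulated cAMP in CHOhA3 cells (~5000/well). Cl-IB-MECA concentration range given with or without 10 µM modulator in stimulation buffer (PBS, 5 mM Hepes pH 7.4, 0.1% BSA, 50 µM rolipram, 50 µM cilostamide), 15 min at room temperature. Forskolin 1 µM added, 30 min at room temperature. TR-FRET cAMP read-out. 100% = cAMP with 10 µM Cl-IB-MECA, 0% = forskolin alone. Three assays in duplicate.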

Adenosine receptor A2a (Homo sapiens), sequence (P29274 whole entry): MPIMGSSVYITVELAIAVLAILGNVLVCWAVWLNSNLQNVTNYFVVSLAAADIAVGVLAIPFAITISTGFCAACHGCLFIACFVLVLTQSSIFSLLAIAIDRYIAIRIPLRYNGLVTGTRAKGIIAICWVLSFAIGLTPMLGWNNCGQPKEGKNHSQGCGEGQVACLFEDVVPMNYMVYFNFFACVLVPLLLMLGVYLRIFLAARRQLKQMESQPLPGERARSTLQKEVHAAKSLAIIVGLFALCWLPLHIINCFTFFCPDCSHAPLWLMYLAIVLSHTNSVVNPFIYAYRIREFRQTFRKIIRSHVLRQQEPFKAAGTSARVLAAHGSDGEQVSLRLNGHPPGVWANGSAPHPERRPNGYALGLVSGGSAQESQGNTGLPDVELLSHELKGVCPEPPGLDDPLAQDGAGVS

SMILES | Activity [1] [%] | Activity [2] [%] | Activity [3] [%] | Activity [4] [%] | Activity [5] [%] | Activity [6] [%] | Emax [7] [%]
O=C(Nc1cc(Nc2ccc(Cl)c(Cl)c2)nc2ccccc12)C1CCCCC1 | -19 | 12 | 12 | 17 | 249 | 94 | 223
O=C(Nc1cc(Nc2ccccc2)nc2ccccc12)c1ccccc1 | 75 | 64 | 46 | 76 | 100 | 77 | –
O=C(Nc1cc(Nc2ccc(Cl)c(Cl)c2)nc2ccccc12)c1ccco1 | 10 | 11 | 15 | 13 | 96 | 69 | –
O=C(Nc1cc(Nc2ccc(Cl)c(Cl)c2)nc2ccccc12)C1CCC1 | 38 | 22 | 41 | 51 | 149 | 72 | –
O=C(Nc1cc(NC2CCCC2)nc2ccccc12)C1CCCC1 | 72 | 80 | 42 | 14 | 114 | 107 | –
Clc1ccc(Nc2nc3ccccc3c3nc(C4CCCCC4)[nH]c23)cc1Cl | 16 | 39 | 3 | 41 | 229 | 120 | 286
O=C(Nc1cc(Nc2ccc(Cl)c(Cl)c2)nc2ccccc12)C1CCCC1 | -74 | 17 | 26 | -50 | 169 | 125 | –
O=C(Nc1cc(Nc2ccc3c(c2)CCC3)nc2ccccc12)C1CCCCC1 | 19 | 20 | 10 | 42 | 217 | 118 | –
O=C(Nc1cc(Nc2ccc3cn[nH]c3c2)nc2ccccc12)C1CCCC1 | 56 | 61 | 52 | 90 | 102 | 72 | –
O=C(Nc1cc(NCc2ccccc2)nc2ccccc12)C1CCCC1 | 49 | 34 | 34 | 28 | 107 | 77 | –

The remaining lines, values ahead:

Activity [1] [%] | Activity [2] [%] | Activity [3] [%] | Activity [4] [%] | Activity [5] [%] | Activity [6] [%] | Emax [7] [%] | SMILES
95 | 73 | 92 | 60 | 100 | 68 | – | O=C(Nc1cc(Nc2ccccc2)nc2ccccc12)c1ccco1
14 | 47 | 36 | 62 | 147 | 90 | – | O=C(Nc1cc(Nc2ccc3c(c2)CCC3)nc2ccccc12)C1CCCC1
5 | 17 | 21 | 26 | 210 | 70 | – | O=C(Nc1cc(Nc2ccccc2)nc2ccccc12)C1CCCCC1
-3 | 63 | -3 | 64 | 220 | 121 | – | Cc1ccc(Nc2cc(NC(=O)C3CCCCC3)c3ccccc3n2)cc1
35 | 52 | 27 | 63 | 165 | 115 | – | Cc1ccc(Nc2cc(NC(=O)C3CCCC3)c3ccccc3n2)cc1
79 | 76 | 73 | 66 | 119 | 79 | – | O=C(Nc1cc(Nc2ccccc2)nc2ccccc12)C1CCC1
34 | 49 | 33 | 61 | 145 | 104 | – | O=C(Nc1cc(Nc2ccccc2)nc2ccccc12)C1CCCC1
19 | 24 | 9 | 35 | 134 | 94 | – | COc1ccc(Nc2cc(NC(=O)C3CCCC3)c3ccccc3n2)cc1
-20 | 23 | 11 | 37 | 112 | 102 | – | O=C(Nc1cc(Nc2ccc(Cl)c(Cl)c2)nc2ccccc12)c1ccccc1
